The subject of one assay is cAMP in the PFC of mice. The assay can be described thus: Determination of cAMP in mouse prefrontal cortex. It counts as in vivo. The conditions noted are these: 30 min after p.o. administration, highest dose tested, P < 0.05. Put shortly:
(§1)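 Adult male CD-1 mice, n = 8/group, dosed p.o. with vehicle (0.5% Natrosol, 0.01% Tween-80) or test compound. Killed by focused microwave brain irradiation 30 min later. PFC homogenized and centrifuged in 0.5 N HCl; supernatant assayed by ELISA. Detection limits: cGMP 0.02, cAMP 0.03 pmol·mg−1 tissue. One-way ANOVA, Dunnett's.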

Assay [1] relates to synaptic transmission in acute slices of the rat PFC. Nature of the assay: Extracellular field potential. Format: cell-based. The procedure, abridged:
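PFC slices from male Sprague Dawley rats aged 5–6 weeks, cut in ice-cold ACSF (pH 7.4, 95% O2/5% CO2). Layer V fEPSPs (prelimbic/infralimbic) evoked by 100 μs pulses every 30 s to layers II–III. Drugs from DMSO, 0.05% final, applied 30–60 min after 30 min baseline. Amplitude as % of last 10 min baseline; 3–14 slices/group; paired t-test.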

The subject of the next assay is male CD‐1 mice. Nature of the assay: T‐maze continuous alternation task, MK‐801‐induced memory impairment. The following applies: for time spent in the T‐maze vs. MK‐801/vehicle‐treated group: P > 0.05. It counts as in vivo, mouse. Put shortly: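 Male CD-1 mice (about 28 g) on a reversed light cycle, tested in the dark phase in an enclosed, elevated T-maze under dim light (10 lux). MK-801 s.c. 30 min pre-test; test compound (0.1–75 mg·kg−1 p.o., Natrosol/Tween vehicle) given just after it. 14 trials in 14 min; mice completing <50% excluded. Reversal scaled: saline/vehicle 100%, MK-801/vehicle 0%. Kruskal–Wallis, Dunn's.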

The test system of the next assay is cGMP in the PFC of mice. Nature of the assay: Determination of cGMP in mouse prefrontal cortex. Format: in vivo. The conditions noted are these: 30 min after p.o. administration, highest dose tested, P < 0.05. Put shortly: as §1
For a further assay, the system named is male Lister‐hooded rats. The assay can be described thus: 5‐choice serial reaction time task. Format: in vivo, rat. The procedure, abridged: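 Food-restricted rats held at about 85% of free-feeding weight. Trained to criterion: ≥50 correct trials, ≥70% accuracy, ≤20% omissions (SD 0.7 s, ITI 5 s, LH 5 s). Ten challenge sessions with SD cut from 700 to 500 ms. Upper and lower 15% by mean accuracy taken as high/low performers, n = 9. Test compound in saline given i.p. 10 min pre-test. Repeated-measures ANOVA, Dunnett's.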

Where [2] appears, read: high‐performing rats, 3 mg·kg^−1, mean ± SEM.
Setting [3] is: high‐performing rats, 6 mg·kg^−1, mean ± SEM.
Where [4] appears, read: low‐performing rats, 3 mg·kg^−1, mean ± SEM.
The mark [5] stands for this setting: low‐performing rats, 6 mg·kg^−1, mean ± SEM.

The structures appear in SMILES notation.

Turning to `CN1C(=O)c2c(nn(Cc3ccc(-c4cccc(F)n4)cc3)c2Nc2ccccc2)N2C1=N[C@@H]1CCC[C@@H]12` [ITI‐214], in the assay on cAMP in the PFC of mice, the “PFC cAMP vs. vehicle” value was “significant increase”. For the same compound, in assay [1] (ITI‐214 per se), the “effect on fEPSP amplitude, compound alone” value was “did not show any effects per se”. Moreover, the “effect on forskolin‐induced fEPSP amplitude with activated PDE1” value in assay [1] (forskolin + thapsigargin + ITI‐214) is given as “rescued the reduced fEPSPs amplitudes”. Further, the “change in alternation of MK‐801‐treated mice” value in the assay on male CD‐1 mice (ITI‐214 0.1 mg·kg^−1 p.o., MK‐801 0.1 mg·kg^−1 s.c.) is on record as 0%; in the assay on male CD‐1 mice (ITI‐214 1 mg·kg^−1 p.o., MK‐801 0.1 mg·kg^−1 s.c.), 13%; in the assay with male CD‐1 mice (ITI‐214 3 mg·kg^−1 p.o., MK‐801 0.1 mg·kg^−1 s.c.), 12%; in the assay on male CD‐1 mice (ITI‐214 10 mg·kg^−1 p.o., MK‐801 0.1 mg·kg^−1 s.c.), 10%; with male CD‐1 mice (ITI‐214 30 mg·kg^−1 p.o., MK‐801 0.1 mg·kg^−1 s.c.), 7%; in the assay on male CD‐1 mice (ITI‐214 75 mg·kg^−1 p.o., MK‐801 0.1 mg·kg^−1 s.c.) it was 2%. The “effect on alternation performance of MK‐801‐treated mice” value is “statistically significant” in the assay on male CD‐1 mice (ITI‐214 1 mg·kg^−1 p.o., P < 0.05 vs. MK‐801) and “trend towards a significant effect” with male CD‐1 mice (ITI‐214 3 mg·kg^−1 p.o., P = 0.059 vs. MK‐801). The “recovery in cognitive performance” value in the assay with male CD‐1 mice (mice, ITI‐214 0.1 mg·kg^−1 p.o., MK‐801 0.1 mg·kg^−1 s.c.) was found to be 1%; in the assay on male CD‐1 mice (mice, ITI‐214 1 mg·kg^−1 p.o., MK‐801 0.1 mg·kg^−1 s.c.) it was 57%; in the assay with male CD‐1 mice (mice, ITI‐214 3 mg·kg^−1 p.o., MK‐801 0.1 mg·kg^−1 s.c.) it was 51%; in the assay on male CD‐1 mice (mice, ITI‐214 10 mg·kg^−1 p.o., MK‐801 0.1 mg·kg^−1 s.c.), 45%; in the assay with male CD‐1 mice (mice, ITI‐214 30 mg·kg^−1 p.o., MK‐801 0.1 mg·kg^−1 s.c.), 32%; in the assay with male CD‐1 mice (mice, ITI‐214 75 mg·kg^−1 p.o., MK‐801 0.1 mg·kg^−1 s.c.), 11%. Further, the “time spent in the T‐maze vs. MK‐801/vehicle‐treated group” value in the assay with male CD‐1 mice (mice, ITI‐214 0.1–75 mg·kg^−1 p.o.) is “did not change”. Further, the “maximal effect, recovery in the cognitive function” value in the assay with male CD‐1 mice (mice, ITI‐214 p.o., MK‐801 0.1 mg·kg^−1) is “approximately 57%”. Further, the “PFC cGMP vs. vehicle” value in the assay with cGMP in the PFC of mice is “significant increase”.

For `C[C@]12N[C@H](Cc3ccccc31)c1ccccc12` [MK‐801], the “overall time spent to complete the T‐maze task vs. control group” value with male CD‐1 mice (mice, MK‐801 0.075 mg·kg^−1 s.c., Figure S1a (SKF38393 study)) is listed as “reduced”; in the assay on male CD‐1 mice (mice, MK‐801 0.1 mg·kg^−1 s.c., Figure S1b (ITI‐214 study)), “reduced”. In the assay on male CD‐1 mice (mice, MK‐801 0.075 mg·kg^−1 s.c., P < 0.05), the “spontaneous alternation vs. vehicle‐injected mice” value is recorded as “significant reduction”. Further, the “reduction of spontaneous alternation vs. vehicle‐injected mice” value in the assay with male CD‐1 mice (mice, MK‐801 0.1 mg·kg^−1 s.c., P < 0.05) is reported as about 23%.

With `Oc1cc2c(cc1O)C(c1ccccc1)CNCC2` (stereo not drawn) [SKF38393], the “effect on synaptic transmission (fEPSP amplitude)” value in assay [1] (SKF38393) is given as “increased synaptic transmission”. In addition, the Correct latency in the assay with male Lister‐hooded rats (setting [2]) is 0.79 ± 0.02 s; with male Lister‐hooded rats (setting [3]), 0.83 ± 0.03 s; in the assay on male Lister‐hooded rats (setting [4]), 0.77 ± 0.02 s; with male Lister‐hooded rats (setting [5]), 0.85 ± 0.03 s. Also, the Omissions in the assay with male Lister‐hooded rats (setting [2]) worked out at 11.24 ± 2.64 n; in the assay with male Lister‐hooded rats (setting [3]), 21.65 ± 2.98 n; with male Lister‐hooded rats (setting [4]), 10.61 ± 1.70 n; with male Lister‐hooded rats (setting [5]) it was 17.74 ± 2.58 n. In addition, the Perseverative responses is reported as 0.94 ± 0.26 n in the assay on male Lister‐hooded rats (setting [2]), 1.06 ± 0.27 n in the assay with male Lister‐hooded rats (setting [3]), 0.83 ± 0.26 n in the assay with male Lister‐hooded rats (setting [4]) and 0.67 ± 0.20 n with male Lister‐hooded rats (setting [5]). In addition, the Premature responses in the assay on male Lister‐hooded rats (setting [2]) stood at 3.17 ± 0.72%; in the assay with male Lister‐hooded rats (setting [3]), 1.97 ± 0.69 %; in the assay on male Lister‐hooded rats (setting [4]) it was 3.06 ± 0.27 %; in the assay on male Lister‐hooded rats (setting [5]), 2.15 ± 0.49 %. Besides, the Reward latency in the assay with male Lister‐hooded rats (setting [2]) was 1.24 ± 0.06 s; in the assay with male Lister‐hooded rats (setting [3]) it was 1.27 ± 0.06 s; in the assay with male Lister‐hooded rats (setting [4]), 1.21 ± 0.04 s; with male Lister‐hooded rats (setting [5]), 1.31 ± 0.06 s. Also, the enhancement of accuracy entry in the assay on male Lister‐hooded rats (high‐performing rats, SKF38393 3 or 6 mg·kg^−1 i.p., P > 0.05) was “but not high‐performing rats”. Moreover, the “recovery in the cognitive performance” value in the assay with male CD‐1 mice (mice, SKF38393 4 mg·kg^−1 s.c., MK‐801 0.075 mg·kg^−1 s.c.) is given as 67%; in the assay on male CD‐1 mice (mice, SKF38393 8 mg·kg^−1 s.c., MK‐801 0.075 mg·kg^−1 s.c.), 43%. Moreover, the “effect on MK‐801‐induced deficits in spontaneous alternation” value is reported as “ineffective” in the assay on male CD‐1 mice (mice, SKF38393 8 mg·kg^−1 s.c., P > 0.05 vs. MK‐801 and vehicle); “improved” in the assay on male CD‐1 mice (mice, SKF38393 2 and 4 mg·kg^−1 s.c., P < 0.05 vs. MK‐801). The “time spent in the T‐maze vs. MK‐801/vehicle‐treated group” value in the assay on male CD‐1 mice (mice, SKF38393 2, 4, 8 mg·kg^−1 s.c.) is recorded as “did not change”. In addition, the “maximal effect, recovery in the cognitive function” value in the assay with male CD‐1 mice (mice, SKF38393 s.c., MK‐801 0.075 mg·kg^−1) is on record as “approximately 67%”.

`C=C[C@@]1(C)CC(=O)[C@]2(O)[C@@]3(C)[C@@H](O)CCC(C)(C)[C@@H]3[C@H](O)[C@H](OC(C)=O)[C@@]2(C)O1` [forskolin]: the “effect on fEPSPs” value in assay [1] (forskolin 0.1, 1, 10 μM) is reported as “increased fEPSPs concentration‐dependently”.

Take `C/C=C(/C)C(=O)O[C@H]1C(C)=C2[C@H]([C@@H]1OC(=O)CCCCCCC)[C@@](C)(OC(C)=O)C[C@H](OC(=O)CCC)[C@@]1(O)[C@H]2OC(=O)[C@@]1(C)O` [thapsigargin]: the “effect on forskolin‐induced fEPSP amplitude” value in assay [1] (forskolin + thapsigargin (PDE1 activated via Ca^2+/calmodulin)) is “reduced fEPSPs amplitudes”.
